# IDE act = IDE (human) activation, cell-based. activation, % at 5.96 µM. AID 493087. actives 0.073% (n = 340,000). HEK cells, FAbeta-B cleavage, fluorescence polarization; 0% vehicle, 100% cell-free pure enzyme wells;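 active = activation above the mean of all tested compounds plus 3 SD, set per screening campaign, cut at about 17% in these data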
# UBC13 inh = inhibitors of human UBC13 polyubiquitin chain formation | P61088 | TR-FRET | inhibition, % at 20 µM | actives 0.47% (n = 330,000); in the data active = inhibition above about 45%, passing the limit was not always enough; inconclusive = no clear call, values can overlap the other calls
# Target sequence (P61088 whole entry, looked up): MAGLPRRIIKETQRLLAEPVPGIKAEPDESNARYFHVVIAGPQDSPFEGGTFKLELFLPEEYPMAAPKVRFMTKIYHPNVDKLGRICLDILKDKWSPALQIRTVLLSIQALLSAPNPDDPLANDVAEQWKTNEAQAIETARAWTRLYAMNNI
# PHOSPHO1 block = blocks human PHOSPHO1 phosphatase activity. Q8TCT1. recombinant PHOSPHO1, absorbance phosphatase assay. inhibition, % at 13.3 µM. actives 1.1% (n = 290,000); in the data active = inhibition above about 60%
# proCasp7 act = activates human procaspase-7, counter-screen for procaspase-3 activators | AID 463210 | P55210 | activation, % at 8.5 µM | actives 0.093% (n = 330,000) | recombinant procaspase-7, Ac-DEVD-pNA absorbance 405 nm; D23A/D198A/D206A triple mutant, cannot self-cleave; scale: DMSO 0, 5 µM enzyme 100;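 active = percent activation above the screen-wide mean plus 3 SD, cut at about 25% in these data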
#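 Assay system: Uncleavable procaspase-7 mutant enzyme | Input: 2 µM procaspase-7 mutant as dispensed | Timing: 1 h compound preincubation, 2 h substrate cleavage, 25 °C | Repeats: One well per compound | Control set: DMSO wells as 0%, DMSO with 5 µM added PC-7 as 100% | Technique: Epi-absorbance of released pNA at 405 nm, two timepoints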
# IDE cell inh = inhibits human insulin-degrading enzyme in HEK cells. P14735. FAbetaB cleavage, fluorescence polarization. inhibition, % at 5.59 µM. actives 0.41% (n = 320,000);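 active = percent inhibition above the average of all tested compounds plus 3 SD, set per screening campaign, cut at about 16% in these data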;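 note: IDE supplied by intact live HEK cells; FP after avidin binding of uncleaved biotin substrate so inhibition keeps polarization high; 0% = DMSO wells and 100% = 60 µM reference IDE inhibitor Ii1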
# procasp3 activ = procaspase-3 (human) activation. P42574. recombinant procaspase-3 D3A, Ac-DEVD-pNA absorbance 405 nm. activation, % at 8.5 µM. actives 0.11% (n = 330,000). AID 463141;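 active = activation above the mean of all tested compounds plus 3 SD, cut at about 21% in these data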;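 note: 0% = DMSO alone and 100% = DMSO wells spiked with extra 5 µM PC-3 D3A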
# Target sequence (P42574 whole entry D9A/D28A/D175A): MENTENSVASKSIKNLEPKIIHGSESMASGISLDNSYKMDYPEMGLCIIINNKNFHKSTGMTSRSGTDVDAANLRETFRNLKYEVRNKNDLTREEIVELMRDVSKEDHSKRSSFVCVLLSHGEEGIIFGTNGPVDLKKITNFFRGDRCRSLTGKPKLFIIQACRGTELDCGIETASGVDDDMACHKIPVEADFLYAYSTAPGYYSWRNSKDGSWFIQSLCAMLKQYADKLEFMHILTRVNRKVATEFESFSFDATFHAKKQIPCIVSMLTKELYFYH
#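 Test system: Procaspase-3 D3A mutant; medium: Zinc-free HEPES/NaCl buffer with 0.01% Triton X-100 at pH 7.4; reagent: DEVD-pNA substrate; doses: one concentration, 8.5 µM nominal, 0.8% DMSO; times: 1 h preincubation plus 2 h reaction at 25 °C; signal: Epi-absorbance at 405 nm of released p-nitroaniline, 0 and 120 min; replicates: singlicate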
# IDE inh confirm = cellular human IDE inhibition, confirmation; actives 51% (n = 1,200); inhibition, % at 5.59 µM; shares compounds with IDE cell inh; HEK cells, FAbetaB cleavage, fluorescence polarization;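 active = mean inhibition across triplicate wells above the cutoff set by the earlier primary insulin-degrading enzyme screen, cut at about 16% in these data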;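 note: 0% = DMSO wells and 100% = 60 µM reference IDE inhibitor Ii1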
# HEK cytotox = kills HEK cells in IDE inhibitor counter-screen. shares compounds with IDE cell inh. HEK293 cytotoxicity, ATP luminescence. inhibition, % at 5.59 µM. actives 28% (n = 1,200); in the data active = inhibition above about 22%;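 note: 0% = vehicle wells and 100% = reference cytotoxic drug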
# An asterisk follows results filed as active; i = inactive; ? = inconclusive; . = no result shown. A selection: hits, their analogues and other compounds. The true share with any hit is near 1.9%.
SMILES,IDE act,UBC13 inh,PHOSPHO1 block,proCasp7 act,IDE cell inh,procasp3 activ,IDE inh confirm,HEK cytotox
Cc1nc(N2CCCCC2)c2sc(=S)n(C)c2n1,3,2,14,5,8,0,.,.
CCc1ccc(OCC(=O)N2CCN(c3ccccn3)CC2)c(Br)c1,1,1,38,0,1,1,.,.
O=c1cc(SCc2ccccc2)nc[nH]1,-15,.,.,.,.,.,.,.
COC(=O)c1cc(NC(=O)c2ccc(-c3ccccc3)cc2)ccc1Cl,-19,13,-9,9,30*,-2,9,28*
S=C(Nc1ccccc1)Nc1nc2ccccc2n1CCOc1ccc(Br)cc1,-11,10,-18,-7,26*,0,9,10
Cc1c(N)c(C(C)(C)C)cc(C(C)(C)C)c1[N+](=O)[O-],-2,6,-7,-11,-3,7,.,.
COc1cccc(Cl)c1NC(=O)N1CCN(c2cc(C)nc3ccccc23)CC1,-33,6,47,4,28*,-5,22*,23*
CN(C)c1ccc(/C=C(/C(=O)c2ccc(Cl)cc2Cl)n2cncn2)cc1,-146,-262,9,-21,141*,-1,162*,28*
CCC(CC)NC(=O)CSc1ccc(S(=O)(=O)N2CCCCC2)cn1,6,5,.,.,.,.,.,.
O=c1[nH]c2ccccc2c(O)c1O,-47,0,0,-27,62*,-25,65*,18
CSc1ncccc1C(=O)N(C)CC(=O)Nc1cccc(F)c1,3,12,33,1,3,-1,.,.
CCCCn1c(SCC(=O)N2CCN(c3ccccc3)CC2)nc2ccsc2c1=O,-14,12,78*,0,21*,0,6,19
Clc1ccc2[nH]c3c(NCCCN4CCOCC4)ncnc3c2c1,-9,17,7,-8,42*,2,17*,21
COc1ccc(C(=O)/C=C/c2cc(OC)c(O)c(OC)c2)c(F)c1,-58,-26,3,-14,52*,-9,87*,43*
Cc1ccc(NC(=O)CNC(=O)C2CCCCC2)nc1,0,-5,.,1,7,-7,.,.
O=C(CNC(=O)c1ccccc1)Oc1cccc(Cl)c1,.,3,.,2,5,-6,.,.
O=C(O)CC(CC(=O)Nc1nncs1)c1ccccc1 (stereo unspecified),5,2,-12,2,7,7,.,.
Cc1ccc(Cn2c(N)c(S(=O)(=O)c3cccs3)c3nc4ccccc4nc32)cc1,9,5,4,7,1,7,.,.
Cc1cc(C)cc(OCC(=O)NNC(=O)c2cc(C)[nH]n2)c1,3,2,-28,-2,2,-2,.,.
CC1(C)Nc2ccc(O)cc2-c2c1ssc2=S,0,-25,21,-31,-9,-14,.,.
CCN(C(=O)COC(=O)CCC1CCCC1)c1c(N)n(Cc2ccccc2)c(=O)[nH]c1=O,-1,0,.,.,.,.,.,.
N=C1/C(=C\c2coc3ccccc3c2=O)C(=O)N=C2SC(c3ccncc3)=NN12,-35,3,5,-8,42*,-9,20*,6
CCN(CC)c1ccc(C=Nc2cccc(S(=O)(=O)N3CCOCC3)c2)c(O)c1,1,-18,.,2,3,4,.,.
CCC(=O)Nc1nn(C)c2nc3c(C)cccc3cc12,4,-5,2,3,5,-3,.,.
Cc1[nH]c2ccccc2c1C(=O)C(=O)N1CCN(c2ccccc2F)CC1,2,-18,17,12,1,-1,.,.
SMILES,IDE act,UBC13 inh,PHOSPHO1 block,proCasp7 act,IDE cell inh,procasp3 activ,IDE inh confirm,HEK cytotox
N#C/C(=C\c1ccc(N2CCCCC2)o1)C(=O)Nc1cccc(Br)c1,-103,-351,-17,-44,140*,-25,79*,42*
COc1ccccc1C(=O)NCC(=O)OCC(=O)c1ccc2c(c1)-c1ccccc1C2,-7,6,4,2,22*,5,6,9
Cc1ccc(-n2nc3c(=O)n(CCCC(=O)N4CCC(C)CC4)nc(C)c3c2C)cc1,2,-6,22,-6,0,1,.,.
COc1cc(/C=C2/SC(=S)N(c3c(C)n(C)n(-c4ccccc4)c3=O)C2=O)ccc1O,-34,-135,23,-27,18*,-24,46*,11
N=c1ccn(CC(=O)c2ccc(-c3ccccc3)cc2)cc1,-27,1,4,1,43*,-2,11,88*
CCCCN(C(=O)C1CCCC1)c1c(N)n(CCC)c(=O)[nH]c1=O,4,4,.,.,.,.,.,.
O=C(c1ccc(F)cc1)N1CCCC(c2nc(-c3ccncc3)no2)C1 (stereo unspecified),-4,-9,.,-1,1,11,.,.
COc1cccc2sc(Nc3nc(-c4ccncc4)cs3)nc12,-8,-7,20,5,17*,1,4,61*
CCN(CC)c1ccc(C=C(c2nnnn2-c2ccccc2)c2nnnn2-c2ccccc2)cc1,-23,-4,-9,-16,32*,-9,30*,17
CN(C)c1nc(SCC(=O)Nc2ccccc2)nc(N2CCOCC2)n1,-13,-5,20,-5,20*,5,16,8
O=C(c1ccc2ncsc2c1)N1CCN(c2nc3ccccc3s2)CC1,-18,3,17,-8,25*,3,13,42*
Cc1ccc(CCNC(=O)Cc2ccc(NC3=NC4CS(=O)(=O)CC4S3)cc2)cc1 (stereo unspecified),-21,2,33,11,17*,-3,8,6
CCOC(=O)c1c(C)[nH]c(C(=O)COC(=O)CNC(=O)c2ccccc2Cl)c1C,2,-1,12,5,17*,3,1,13
Cc1ccc(-c2nnc(OCc3nc4ccccc4n3C)c3ccccc23)cc1,2,-16,.,-4,-15,4,.,.
Cn1c(=O)c(=O)n(C)c2cc(N3CCOCC3)c(NS(=O)(=O)c3ccc(Br)cc3)cc21,1,-12,15,1,-1,-6,.,.
Cc1ccc(C2/C(=C(/O)c3cnn(-c4ccccc4)c3C)C(=O)C(=O)N2CCCN2CCOCC2)o1 (stereo unspecified),.,-7,45,-18,-2,-16,.,.
Cc1[nH]n(-c2ccccc2)c(=S)c1C=Nc1cccc([N+](=O)[O-])c1,-13,-8,107*,-28,25*,-23,2,8
O=C(COC(=O)c1cccc(Cl)c1)Nc1cc(S(=O)(=O)N2CCOCC2)ccc1N1CCOCC1,3,.,.,.,.,.,.,.
COc1ccc(C(=O)NNC(=O)c2ccc(F)c(S(=O)(=O)N3CCOCC3)c2)cc1,-4,-2,.,11,-3,11,.,.
